Test results taken from ChEMBL document CHEMBL1124692, “Synthesis of a tritium-labeled indolidan analogue and its use as a radioligand for phosphodiesterase-inhibitor cardiotonic binding sites” (J Med Chem, 1989).

Legend:
[1] = (§1) Displacement [3H]LY-186,126 from phosphodiesterase 4 of myocardial vesicles; assay type: tissue-based, Canis lupus familiaris, Myocardium
How it was run: (§2)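 Canine ventricular myocardial vesicles (mixed sarcolemmal and SR; stored at –80 °C), about 100 μg protein, incubated 60 min at 25 °C in 50 mM Tris-Cl pH 7.4, 5 mM MgCl2, 0.01% BSA with 10 nM [3H]-LY186126 (79.2 Ci/mmol). Competitors in DMSO were tested at 0.003–100 μM in half-log steps. Samples were filtered on GF/C and washed with cold phosphate. Specific binding is the part displaced by 100 μM indolidan. Run in triplicate; Ki from nonlinear least-squares fits.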

Phosphodiesterase 4 [2] = target: T1, Phosphodiesterase 4 (Homo sapiens, UniProt P27815+Q08499+Q07343+Q08493); experiment: as §1; assay type: tissue-based, Canis lupus familiaris, Myocardium; how it was run: as §2
Phosphodiesterase 4 [3] = target: T1, Phosphodiesterase 4; experiment: Inhibition of sarcoplasmic reticulum Phosphodiesterase 4; assay type: protein assay, Canis lupus familiaris
Phosphodiesterase 4 [4] = target: T1, Phosphodiesterase 4; experiment: Binding affinity for sarcoplasmic reticulum phosphodiesterase 4 of canine ventricle; assay type: protein assay, Canis lupus familiaris; conditions: target entry is the homologue from another species
Phosphodiesterase 4 [5] = target: T1, Phosphodiesterase 4; experiment: Binding affinity for Phosphodiesterase 4 of canine myocardial vesicles; assay type: protein assay, Canis lupus familiaris; conditions: target entry is the homologue from another species; how it was run: as §2

Row | SMILES | Ki (Phosphodiesterase 4 [2]) | IC50 (Phosphodiesterase 4 [3]) | further results
1 | O=C1CCC(c2ccc3c(c2)CCC(=O)N3)=NN1 |  |  | Ki [1]: 2.5 nM
2 | CN1N=C(c2ccc3c(c2)CC(=O)N3)CCC1=O | 61400 nM |  | 
3 | CC1CC(=O)NN=C1c1ccc2c(c1)C(C)(C)C(=O)N2 (centres undefined) | 0.54 nM |  | 
4 | CC1(C)C(=O)Nc2ccc(C3=NNC(=O)CC3)cc21 [INDOLIDAN] | 5.4 nM | 150 nM | 
5 | CN1C(=O)C(C)(C)c2cc(C3=NNC(=O)CC3)ccc21 |  | 760 nM | 
6 | CC1CC(=O)NN=C1c1ccc2c(c1)C(C)(C)C(=O)N2C (centres undefined) |  | 120 nM | Kd (Phosphodiesterase 4 [4]): 3.9 nM; Kd (Phosphodiesterase 4 [5]): 4.1 nM
